Measurements from ChEMBL document CHEMBL3227952, “Potential organ- or tumor-imaging agents. 18. Radioiodinated diamines and bisquaternaries” (J Med Chem, 1979).

Assays:
Adrenal [1] = test: Drug uptake in Sprague-Dawley rat adrenal at 11.9 to 12.1 uCi, iv after 0.5 hrs by liquid scintillation counting; assay type: ADME, organism-based, Adrenal gland; settings: in vivo
[2] = Drug uptake in Sprague-Dawley rat bone marrow at 11.9 to 12.1 uCi, iv after 0.5 hrs by liquid scintillation counting; assay type: ADME, organism-based; settings: in vivo
Summary of the method: (§1)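 Dosing was by tail vein under ether. Five rats were killed by exsanguination at each time. Organs were rinsed, blotted and weighed, with duplicate samples in cellulose acetate capsules. Samples were counted in a well-scintillation gamma counter at 87% efficiency. Results are % administered dose/g, mean ± SEM.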

Brain [3] = test: Drug uptake in Sprague-Dawley rat brain at 11.9 to 12.1 uCi, iv after 0.5 hrs by liquid scintillation counting; assay type: ADME, organism-based; settings: in vivo
[4] = Drug uptake in Sprague-Dawley rat diaphragm at 11.9 to 12.1 uCi, iv after 0.5 hrs by liquid scintillation counting; assay type: ADME, organism-based; settings: in vivo; summary of the method: as §1
Duodenum [5] = test: Drug uptake in Sprague-Dawley rat duodenum at 11.9 to 12.1 uCi, iv after 0.5 hrs by liquid scintillation counting; assay type: ADME, organism-based; settings: in vivo
Heart [6] = test: Drug uptake in Sprague-Dawley rat heart at 11.9 to 12.1 uCi, iv after 0.5 hrs by liquid scintillation counting; assay type: ADME, organism-based; settings: in vivo
Kidney [7] = test: Drug uptake in Sprague-Dawley rat kidney at 11.9 to 12.1 uCi, iv after 0.5 hrs by liquid scintillation counting; assay type: ADME, organism-based; settings: in vivo
Liver [8] = test: Drug uptake in Sprague-Dawley rat liver at 11.9 to 12.1 uCi, iv after 0.5 hrs by liquid scintillation counting; assay type: ADME, organism-based; settings: in vivo
Summary of the method: (§2)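 Five rats per time point were exsanguinated under ether. Organs were excised, rinsed, blotted and weighed. Duplicate samples were counted in a well-scintillation gamma counter (87% efficiency). Results are % administered dose/g, mean ± SEM.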

Lung [9] = test: Drug uptake in Sprague-Dawley rat lung at 11.9 to 12.1 uCi, iv after 0.5 hrs by liquid scintillation counting; assay type: ADME, organism-based; settings: in vivo
Pancreas [10] = test: Drug uptake in Sprague-Dawley rat pancreas at 11.9 to 12.1 uCi, iv after 0.5 hrs by liquid scintillation counting; assay type: ADME, organism-based; settings: in vivo; summary of the method: as §2
Pituitary gland [11] = test: Drug uptake in Sprague-Dawley rat pituitary at 11.9 to 12.1 uCi, iv after 0.5 hrs by liquid scintillation counting; assay type: ADME, organism-based; settings: in vivo
Spleen [12] = test: Drug uptake in Sprague-Dawley rat spleen at 11.9 to 12.1 uCi, iv after 0.5 hrs by liquid scintillation counting; assay type: ADME, organism-based; settings: in vivo
Thyroid gland [13] = test: Drug uptake in Sprague-Dawley rat thyroid at 11.9 to 12.1 uCi, iv after 0.5 hrs by liquid scintillation counting; assay type: ADME, organism-based; settings: in vivo; summary of the method: as §2
Testes [14] = test: Drug uptake in Sprague-Dawley rat testes at 11.9 to 12.1 uCi, iv after 0.5 hrs by liquid scintillation counting; assay type: ADME, organism-based, Testis; settings: in vivo; summary of the method: as §2
[15] = Drug uptake in Sprague-Dawley rat dorsolateral prostate at 11.9 to 12.1 uCi, iv after 0.5 hrs by liquid scintillation counting; assay type: ADME, organism-based, Prostate gland; settings: in vivo
[16] = Drug uptake in Sprague-Dawley rat ventral prostate at 11.9 to 12.1 uCi, iv after 0.5 hrs by liquid scintillation counting; assay type: ADME, organism-based, Prostate gland; settings: in vivo
Blood [17] = test: Drug uptake in Sprague-Dawley rat blood at 11.9 to 12.1 uCi, iv after 0.5 hrs by liquid scintillation counting; assay type: ADME, organism-based; settings: in vivo
Adrenal [18] = test: Drug uptake in Sprague-Dawley rat adrenal at 11.9 to 12.1 uCi, iv after 2 hrs by liquid scintillation counting; assay type: ADME, organism-based, Adrenal gland; settings: in vivo; summary of the method: as §1
[19] = Drug uptake in Sprague-Dawley rat bone marrow at 11.9 to 12.1 uCi, iv after 2 hrs by liquid scintillation counting; assay type: ADME, organism-based; settings: in vivo
Brain [20] = test: Drug uptake in Sprague-Dawley rat brain at 11.9 to 12.1 uCi, iv after 2 hrs by liquid scintillation counting; assay type: ADME, organism-based; settings: in vivo
[21] = Drug uptake in Sprague-Dawley rat diaphragm at 11.9 to 12.1 uCi, iv after 2 hrs by liquid scintillation counting; assay type: ADME, organism-based; settings: in vivo
Duodenum [22] = test: Drug uptake in Sprague-Dawley rat duodenum at 11.9 to 12.1 uCi, iv after 2 hrs by liquid scintillation counting; assay type: ADME, organism-based; settings: in vivo, in the assay text read “gamma counting” for “liquid scintillation counting”; summary of the method: as §1
Heart [23] = test: Drug uptake in Sprague-Dawley rat heart at 11.9 to 12.1 uCi, iv after 2 hrs by liquid scintillation counting; assay type: ADME, organism-based; settings: in vivo, in the assay text read “gamma counting” for “liquid scintillation counting”; summary of the method: as §1
Kidney [24] = test: Drug uptake in Sprague-Dawley rat kidney at 11.9 to 12.1 uCi, iv after 2 hrs by liquid scintillation counting; assay type: ADME, organism-based; settings: in vivo, in the assay text read “gamma counting” for “liquid scintillation counting”; summary of the method: as §2
Liver [25] = test: Drug uptake in Sprague-Dawley rat liver at 11.9 to 12.1 uCi, iv after 2 hrs by liquid scintillation counting; assay type: ADME, organism-based; settings: in vivo, in the assay text read “gamma counting” for “liquid scintillation counting”; summary of the method: as §2
Lung [26] = test: Drug uptake in Sprague-Dawley rat lung at 11.9 to 12.1 uCi, iv after 2 hrs by liquid scintillation counting; assay type: ADME, organism-based; settings: in vivo, in the assay text read “gamma counting” for “liquid scintillation counting”; summary of the method: as §2
Pancreas [27] = test: Drug uptake in Sprague-Dawley rat pancreas at 11.9 to 12.1 uCi, iv after 2 hrs by liquid scintillation counting; assay type: ADME, organism-based; settings: in vivo, in the assay text read “well-scintillation gamma counting” for “liquid scintillation counting”; summary of the method: as §2
Pituitary gland [28] = test: Drug uptake in Sprague-Dawley rat pituitary at 11.9 to 12.1 uCi, iv after 2 hrs by liquid scintillation counting; assay type: ADME, organism-based; settings: in vivo, in the assay text read “well-scintillation gamma counting” for “liquid scintillation counting”; summary of the method: as §2
Spleen [29] = test: Drug uptake in Sprague-Dawley rat spleen at 11.9 to 12.1 uCi, iv after 2 hrs by liquid scintillation counting; assay type: ADME, organism-based; settings: in vivo, in the assay text read “well-scintillation gamma counting” for “liquid scintillation counting”; summary of the method: as §2
Thyroid gland [30] = test: Drug uptake in Sprague-Dawley rat thyroid at 11.9 to 12.1 uCi, iv after 2 hrs by liquid scintillation counting; assay type: ADME, organism-based; settings: in vivo, in the assay text read “well-scintillation gamma counting” for “liquid scintillation counting”; summary of the method: as §2
Testes [31] = test: Drug uptake in Sprague-Dawley rat testes at 11.9 to 12.1 uCi, iv after 2 hrs by liquid scintillation counting; assay type: ADME, organism-based, Testis; settings: in vivo, in the assay text read “well-scintillation gamma counting” for “liquid scintillation counting”; summary of the method: as §2
[32] = Drug uptake in Sprague-Dawley rat dorsolateral prostate at 11.9 to 12.1 uCi, iv after 2 hrs by liquid scintillation counting; assay type: ADME, organism-based, Prostate gland; settings: in vivo
[33] = Drug uptake in Sprague-Dawley rat ventral prostate at 11.9 to 12.1 uCi, iv after 2 hrs by liquid scintillation counting; assay type: ADME, organism-based, Prostate gland; settings: in vivo; summary of the method: as §2
Blood [34] = test: Drug uptake in Sprague-Dawley rat blood at 11.9 to 12.1 uCi, iv after 2 hrs by liquid scintillation counting; assay type: ADME, organism-based; settings: in vivo

Molecule `CN(C)Cc1ccc(CN(C)C)c([125I])c1` has a Drug uptake (Adrenal [1]) of 2.287 % ID/g, a Drug uptake [2] of 0.483 % ID/g and a Drug uptake (Brain [3]) of 1.791 % ID/g. For the same molecule, the Drug uptake [4] was 0.241 % ID/g, the Drug uptake (Duodenum [5]) was 1.053 % ID/g and the Drug uptake (Heart [6]) was 0.367 % ID/g. It also gave a Drug uptake (Kidney [7]) of 3.598 % ID/g, a Drug uptake (Liver [8]) of 1.069 % ID/g and a Drug uptake (Lung [9]) of 1.993 % ID/g. The Drug uptake (Pancreas [10]) was 0.737 % ID/g, the Drug uptake (Pituitary gland [11]) was 0.899 % ID/g and the Drug uptake (Spleen [12]) was 1.402 % ID/g. For the same molecule, the Drug uptake (Thyroid gland [13]) was 5.001 % ID/g, the Drug uptake (Testes [14]) was 0.154 % ID/g and the Drug uptake [15] was 0.657 % ID/g. It also gave a Drug uptake [16] of 0.673 % ID/g, a Drug uptake (Blood [17]) of 0.05 % ID/g and a Drug uptake (Adrenal [18]) of 1.84 % ID/g. The Drug uptake [19] was 0.569 % ID/g, the Drug uptake (Brain [20]) was 1.255 % ID/g and the Drug uptake [21] was 0.114 % ID/g. The Drug uptake (Duodenum [22]) was 0.349 % ID/g, the Drug uptake (Heart [23]) was 0.174 % ID/g and the Drug uptake (Kidney [24]) was 2.225 % ID/g. For the same molecule, the Drug uptake (Liver [25]) was 1.042 % ID/g, the Drug uptake (Lung [26]) was 1.065 % ID/g and the Drug uptake (Pancreas [27]) was 0.349 % ID/g. It also gave a Drug uptake (Pituitary gland [28]) of 0.684 % ID/g, a Drug uptake (Spleen [29]) of 1.511 % ID/g and a Drug uptake (Thyroid gland [30]) of 3.114 % ID/g. For the same molecule, the Drug uptake (Testes [31]) was 0.163 % ID/g, the Drug uptake [32] was 0.614 % ID/g and the Drug uptake [33] was 0.588 % ID/g. It also gave a Drug uptake (Blood [34]) of 0.038 % ID/g.
